In ChEMBL document CHEMBL4043222, “Pyrrolizines: Design, synthesis, anticancer evaluation and investigation of the potential mechanism of action” (Bioorg Med Chem, 2017):
Blank lines part the entries; values can stand above or below the compound they belong to. Activity calls are given as the source filed them. No cut-off for these calls is given here.

How the values were obtained:
A549 [1] = assay: Growth inhibition of human A549 cells by MTT assay; assay type: functional, cell-based
Procedure, shortened: (§1)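 MTT viability. Cells seeded for 24 h, then exposed to compound for 48 h in DMEM/F-12 or DMEM with 5% FBS. Vehicle controls received matching DMSO. MTT added at 0.5 mg/mL for 3 h at 37 °C. Formazan dissolved in DMSO and absorbance read at 570 nm.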

[2] = biological target: T1, Prostaglandin G/H synthase 1 (Ovis aries, UniProt P05979); assay: Inhibition of ovine COX1 assessed as reduction in PGH2 formation by measuring PGF2alpha by colorimetric assay
T1 sequence (P05979 whole entry): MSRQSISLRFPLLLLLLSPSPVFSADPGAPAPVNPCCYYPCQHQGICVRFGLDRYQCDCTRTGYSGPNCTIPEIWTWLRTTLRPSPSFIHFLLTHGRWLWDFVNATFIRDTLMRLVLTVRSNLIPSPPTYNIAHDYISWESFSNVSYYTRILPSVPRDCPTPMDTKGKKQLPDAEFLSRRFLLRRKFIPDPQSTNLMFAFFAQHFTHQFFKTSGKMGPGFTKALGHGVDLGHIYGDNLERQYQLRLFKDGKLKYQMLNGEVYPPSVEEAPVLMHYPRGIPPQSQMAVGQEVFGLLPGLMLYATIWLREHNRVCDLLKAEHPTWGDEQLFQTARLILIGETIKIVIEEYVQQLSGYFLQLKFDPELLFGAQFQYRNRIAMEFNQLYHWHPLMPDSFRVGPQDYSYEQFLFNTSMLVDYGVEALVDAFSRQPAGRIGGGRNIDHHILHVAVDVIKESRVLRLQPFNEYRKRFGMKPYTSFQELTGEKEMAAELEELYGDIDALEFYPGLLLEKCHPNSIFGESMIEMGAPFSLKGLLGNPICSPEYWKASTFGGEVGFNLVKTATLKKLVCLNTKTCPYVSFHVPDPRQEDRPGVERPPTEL
Procedure, shortened: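 Colorimetric COX inhibitor screening kit run per the manufacturer, using ovine COX-1. IC50 calculated from three determinations.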

Hep 3B2 = assay: Growth inhibition of human Hep3B cells by MTT assay; assay type: functional, cell-based; procedure, shortened: as §1
MCF7 [3] = assay: Growth inhibition of human MCF7 cells by MTT assay; assay type: functional, cell-based; procedure, shortened: as §1
[4] = biological target: AMP-activated protein kinase (AMPK) alpha-1/beta-1/gamma-1 (Homo sapiens) (UniProt P54619+Q9Y478+Q13131); assay: Inhibition of AMPK alpha1/beta1/gamma1 (unknown origin) at 10 uM using [33P]-ATP after 20 to 40 mins by scintillation counting method; assay type: protein-complex assay
MCF7 [5] = assay: Induction of apoptosis in human MCF7 cells assessed as late apoptotic cells level at 10 uM incubated for 24 hrs by Annexin V PI/FITC staining based flow cytometry (reference value: 9%); assay type: functional
MCF7 [6] = assay: Induction of apoptosis in human MCF7 cells assessed as late necrosis cells level at 5 uM incubated for 24 hrs by Annexin V PI/FITC staining based flow cytometry (reference value: […]); assay type: functional
MCF7 [7] = assay: Induction of apoptosis in human MCF7 cells assessed as early apoptotic cells level at 1 uM incubated for 24 hrs by Annexin V PI/FITC staining based flow cytometry (reference value: 17.4%); assay type: functional
MCF7 [8] = assay: Induction of apoptosis in human MCF7 cells assessed as early apoptotic cells level at 5 uM incubated for 24 hrs by Annexin V PI/FITC staining based flow cytometry (reference value: 17.4%); assay type: functional
MCF7 [9] = assay: Induction of apoptosis in human MCF7 cells assessed as late apoptotic cells level at 5 uM incubated for 24 hrs by Annexin V PI/FITC staining based flow cytometry (reference value: 9%); assay type: functional
[10] = biological target: Ribosomal protein S6 kinase alpha-5 (Homo sapiens) (UniProt O75582); assay: Inhibition of MSK1 (unknown origin) at 10 uM using [33P]-ATP after 20 to 40 mins by scintillation counting method
[11] = biological target: Serine/threonine-protein kinase Sgk1 (Homo sapiens) (UniProt O00141); assay: Inhibition of SGK1 (unknown origin) at 10 uM using [33P]-ATP after 20 to 40 mins by scintillation counting method
Sequence of Serine/threonine-protein kinase Sgk1 (Homo sapiens) (O00141 whole entry): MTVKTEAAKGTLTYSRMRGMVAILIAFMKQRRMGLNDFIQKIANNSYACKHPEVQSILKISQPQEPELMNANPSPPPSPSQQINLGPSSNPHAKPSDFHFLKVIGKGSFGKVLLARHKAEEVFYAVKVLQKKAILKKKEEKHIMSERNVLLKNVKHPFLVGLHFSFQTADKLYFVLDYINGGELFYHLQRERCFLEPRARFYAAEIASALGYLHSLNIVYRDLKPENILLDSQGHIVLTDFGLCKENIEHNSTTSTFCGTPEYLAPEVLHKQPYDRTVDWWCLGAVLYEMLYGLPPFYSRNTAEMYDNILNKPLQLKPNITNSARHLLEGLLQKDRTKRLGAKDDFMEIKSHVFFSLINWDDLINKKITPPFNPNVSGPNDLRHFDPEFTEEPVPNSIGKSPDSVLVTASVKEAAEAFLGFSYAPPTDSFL

MCF7 [12] = assay: Induction of cell cycle arrest in human MCF7 cells assessed as increase in accumulation at G2/M phase at 10 uM by propidium iodide staining based flow cytometry relative to untreated control; assay type: functional
Procedure, shortened: (§2)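 MCF-7 seeded at 1×10^5 cells/well and attached overnight, then given 0, 1, 5 or 10 µM for 24 h. Cells pooled, fixed overnight in 70% ice-cold ethanol, treated with RNase A and stained with PI. Flow cytometry on 20000 events with doublets gated out. Mean ± S.D. (n = 3). Compared with DMSO vehicle by one-way ANOVA with Dunnett's test.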

[13] = biological target: Vascular endothelial growth factor receptor 1 (Homo sapiens) (UniProt P17948); assay: Inhibition of FLT1 (unknown origin) at 10 uM using [33P]-ATP after 20 to 40 mins by scintillation counting method
Sequence of Vascular endothelial growth factor receptor 1 (Homo sapiens) (P17948 whole entry): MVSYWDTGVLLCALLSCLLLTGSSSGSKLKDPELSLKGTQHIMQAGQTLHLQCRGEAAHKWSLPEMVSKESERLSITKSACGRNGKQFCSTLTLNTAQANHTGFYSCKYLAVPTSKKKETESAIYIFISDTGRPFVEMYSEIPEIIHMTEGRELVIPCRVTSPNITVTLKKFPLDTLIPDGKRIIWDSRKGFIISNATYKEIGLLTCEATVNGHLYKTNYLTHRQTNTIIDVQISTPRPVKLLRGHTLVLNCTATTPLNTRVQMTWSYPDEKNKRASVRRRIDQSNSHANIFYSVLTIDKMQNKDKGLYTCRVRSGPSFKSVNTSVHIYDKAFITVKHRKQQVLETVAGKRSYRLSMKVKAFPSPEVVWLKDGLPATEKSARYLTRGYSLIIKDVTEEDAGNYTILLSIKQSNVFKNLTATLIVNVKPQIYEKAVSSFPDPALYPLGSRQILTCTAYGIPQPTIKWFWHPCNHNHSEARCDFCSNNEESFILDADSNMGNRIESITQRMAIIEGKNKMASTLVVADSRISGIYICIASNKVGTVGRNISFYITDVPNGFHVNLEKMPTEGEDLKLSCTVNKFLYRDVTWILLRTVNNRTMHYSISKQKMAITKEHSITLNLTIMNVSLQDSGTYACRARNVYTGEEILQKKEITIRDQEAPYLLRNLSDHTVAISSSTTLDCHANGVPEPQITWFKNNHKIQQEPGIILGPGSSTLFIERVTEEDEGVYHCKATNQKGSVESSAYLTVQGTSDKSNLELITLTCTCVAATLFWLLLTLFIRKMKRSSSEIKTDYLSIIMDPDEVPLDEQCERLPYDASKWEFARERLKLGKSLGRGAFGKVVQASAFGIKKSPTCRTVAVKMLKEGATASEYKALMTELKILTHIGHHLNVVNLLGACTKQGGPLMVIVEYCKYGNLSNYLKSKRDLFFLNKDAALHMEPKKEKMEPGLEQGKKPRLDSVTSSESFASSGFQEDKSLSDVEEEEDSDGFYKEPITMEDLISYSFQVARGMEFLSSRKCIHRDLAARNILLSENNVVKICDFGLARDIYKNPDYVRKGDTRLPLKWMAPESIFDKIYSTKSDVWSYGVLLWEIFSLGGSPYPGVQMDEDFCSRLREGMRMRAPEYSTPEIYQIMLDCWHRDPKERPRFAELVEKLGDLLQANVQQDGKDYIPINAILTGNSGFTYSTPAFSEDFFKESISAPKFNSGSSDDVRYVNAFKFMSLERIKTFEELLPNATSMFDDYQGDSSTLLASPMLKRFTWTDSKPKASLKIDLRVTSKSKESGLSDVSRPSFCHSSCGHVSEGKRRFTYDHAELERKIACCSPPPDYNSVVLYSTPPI

MCF7 [14] = assay: Induction of apoptosis in human MCF7 cells assessed as late necrosis cells level at 1 uM incubated for 24 hrs by Annexin V PI/FITC staining based flow cytometry (reference value: […]); assay type: functional
MCF7 [15] = assay: Induction of cell cycle arrest in human MCF7 cells assessed as increase in accumulation at S phase at 5 and 10 uM by propidium iodide staining based flow cytometry relative to untreated control; assay type: functional; procedure, shortened: as §2
MCF7 [16] = assay: Induction of apoptosis in human MCF7 cells assessed as viable cells level at 10 uM incubated for 24 hrs by Annexin V PI/FITC staining based flow cytometry (reference value: 72.3%); assay type: functional
MCF7 [17] = assay: Induction of apoptosis in human MCF7 cells assessed as viable cells level at 5 uM incubated for 24 hrs by Annexin V PI/FITC staining based flow cytometry (reference value: 72.3%); assay type: functional
[18] = biological target: Serine/threonine-protein kinase Nek1 (Homo sapiens) (UniProt Q96PY6); assay: Inhibition of NEK1 (unknown origin) at 10 uM using [33P]-ATP after 20 to 40 mins by scintillation counting method
[19] = biological target: Glycogen synthase kinase-3 alpha (Homo sapiens) (UniProt P49840); assay: Inhibition of GSK3alpha (unknown origin) at 10 uM using [33P]-ATP after 20 to 40 mins by scintillation counting method
Sequence of Glycogen synthase kinase-3 alpha (Homo sapiens) (P49840 2-483 limits assumed): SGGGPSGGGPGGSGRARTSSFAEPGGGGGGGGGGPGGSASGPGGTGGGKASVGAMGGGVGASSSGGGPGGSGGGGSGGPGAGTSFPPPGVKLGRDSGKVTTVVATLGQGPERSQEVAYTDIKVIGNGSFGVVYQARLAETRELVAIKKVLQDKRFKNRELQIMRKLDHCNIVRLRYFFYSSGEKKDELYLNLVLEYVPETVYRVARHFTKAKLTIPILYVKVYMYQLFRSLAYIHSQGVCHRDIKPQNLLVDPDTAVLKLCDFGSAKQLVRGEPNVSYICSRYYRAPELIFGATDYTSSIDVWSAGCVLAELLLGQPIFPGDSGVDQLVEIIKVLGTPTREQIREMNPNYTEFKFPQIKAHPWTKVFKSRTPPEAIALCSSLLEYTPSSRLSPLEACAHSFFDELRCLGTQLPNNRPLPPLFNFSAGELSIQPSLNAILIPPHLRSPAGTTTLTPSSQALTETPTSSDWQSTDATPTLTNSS

MCF7 [20] = assay: Induction of apoptosis in human MCF7 cells assessed as early apoptotic cells level at 10 uM incubated for 24 hrs by Annexin V PI/FITC staining based flow cytometry (reference value: 17.4%); assay type: functional
[21] = biological target: Ephrin type-A receptor 1 (Homo sapiens) (UniProt P21709); assay: Inhibition of EPHA1 (unknown origin) at 10 uM using [33P]-ATP after 20 to 40 mins by scintillation counting method
[22] = biological target: 3-phosphoinositide-dependent protein kinase 1 (Homo sapiens) (UniProt O15530); assay: Inhibition of PDK1 (unknown origin) at 10 uM using [33P]-ATP after 20 to 40 mins by scintillation counting method
Sequence of 3-phosphoinositide-dependent protein kinase 1 (Homo sapiens) (O15530 whole entry): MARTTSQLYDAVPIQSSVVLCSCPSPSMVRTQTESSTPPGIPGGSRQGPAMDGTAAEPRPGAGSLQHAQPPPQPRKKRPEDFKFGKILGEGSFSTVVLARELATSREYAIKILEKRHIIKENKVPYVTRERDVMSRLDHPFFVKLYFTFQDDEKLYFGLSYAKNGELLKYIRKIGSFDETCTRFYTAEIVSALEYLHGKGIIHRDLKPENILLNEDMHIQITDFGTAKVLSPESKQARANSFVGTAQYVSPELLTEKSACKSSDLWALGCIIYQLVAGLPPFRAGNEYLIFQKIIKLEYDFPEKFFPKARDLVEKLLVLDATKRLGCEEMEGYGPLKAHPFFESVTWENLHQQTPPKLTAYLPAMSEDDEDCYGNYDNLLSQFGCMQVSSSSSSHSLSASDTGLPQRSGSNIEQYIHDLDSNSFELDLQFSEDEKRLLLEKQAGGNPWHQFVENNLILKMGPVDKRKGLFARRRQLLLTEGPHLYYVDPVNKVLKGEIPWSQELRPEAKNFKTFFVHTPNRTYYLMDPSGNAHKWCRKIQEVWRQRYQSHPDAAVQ

[23] = biological target: Tyrosine-protein kinase Blk (Homo sapiens) (UniProt P51451); assay: Inhibition of BLK (unknown origin) at 10 uM using [33P]-ATP after 20 to 40 mins by scintillation counting method
MCF7 [24] = assay: Induction of apoptosis in human MCF7 cells assessed as late necrosis cells level at 10 uM incubated for 24 hrs by Annexin V PI/FITC staining based flow cytometry (reference value: […]); assay type: functional
A549 [25] = assay: Induction of apoptosis in human A549 cells assessed as caspe-3/7 activation at 5 to 20 uM incubated for 24 hrs by Caspase-Glo 3/7 luminescence assay; assay type: functional, cell-based
Procedure, shortened: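 A549 cells plated at 1 x 10^4 per well and allowed 24 h to settle. Medium removed, then compounds added for 24 h at 5, 10 and 20 μM. Vehicle controls received equivalent DMSO. Caspase-3/7 activity read by Caspase-Glo 3/7 luminescence (RLU). Mean ± S.D. (n = 5), experiment done 3 times. Compared with vehicle by one-way ANOVA with Dunnett's test.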

[26] = biological target: Mitogen-activated protein kinase kinase kinase 5 (Homo sapiens) (UniProt Q99683); assay: Inhibition of ASK1 (unknown origin) at 10 uM using [33P]-ATP after 20 to 40 mins by scintillation counting method
Sequence of Mitogen-activated protein kinase kinase kinase 5 (Homo sapiens) (Q99683 whole entry): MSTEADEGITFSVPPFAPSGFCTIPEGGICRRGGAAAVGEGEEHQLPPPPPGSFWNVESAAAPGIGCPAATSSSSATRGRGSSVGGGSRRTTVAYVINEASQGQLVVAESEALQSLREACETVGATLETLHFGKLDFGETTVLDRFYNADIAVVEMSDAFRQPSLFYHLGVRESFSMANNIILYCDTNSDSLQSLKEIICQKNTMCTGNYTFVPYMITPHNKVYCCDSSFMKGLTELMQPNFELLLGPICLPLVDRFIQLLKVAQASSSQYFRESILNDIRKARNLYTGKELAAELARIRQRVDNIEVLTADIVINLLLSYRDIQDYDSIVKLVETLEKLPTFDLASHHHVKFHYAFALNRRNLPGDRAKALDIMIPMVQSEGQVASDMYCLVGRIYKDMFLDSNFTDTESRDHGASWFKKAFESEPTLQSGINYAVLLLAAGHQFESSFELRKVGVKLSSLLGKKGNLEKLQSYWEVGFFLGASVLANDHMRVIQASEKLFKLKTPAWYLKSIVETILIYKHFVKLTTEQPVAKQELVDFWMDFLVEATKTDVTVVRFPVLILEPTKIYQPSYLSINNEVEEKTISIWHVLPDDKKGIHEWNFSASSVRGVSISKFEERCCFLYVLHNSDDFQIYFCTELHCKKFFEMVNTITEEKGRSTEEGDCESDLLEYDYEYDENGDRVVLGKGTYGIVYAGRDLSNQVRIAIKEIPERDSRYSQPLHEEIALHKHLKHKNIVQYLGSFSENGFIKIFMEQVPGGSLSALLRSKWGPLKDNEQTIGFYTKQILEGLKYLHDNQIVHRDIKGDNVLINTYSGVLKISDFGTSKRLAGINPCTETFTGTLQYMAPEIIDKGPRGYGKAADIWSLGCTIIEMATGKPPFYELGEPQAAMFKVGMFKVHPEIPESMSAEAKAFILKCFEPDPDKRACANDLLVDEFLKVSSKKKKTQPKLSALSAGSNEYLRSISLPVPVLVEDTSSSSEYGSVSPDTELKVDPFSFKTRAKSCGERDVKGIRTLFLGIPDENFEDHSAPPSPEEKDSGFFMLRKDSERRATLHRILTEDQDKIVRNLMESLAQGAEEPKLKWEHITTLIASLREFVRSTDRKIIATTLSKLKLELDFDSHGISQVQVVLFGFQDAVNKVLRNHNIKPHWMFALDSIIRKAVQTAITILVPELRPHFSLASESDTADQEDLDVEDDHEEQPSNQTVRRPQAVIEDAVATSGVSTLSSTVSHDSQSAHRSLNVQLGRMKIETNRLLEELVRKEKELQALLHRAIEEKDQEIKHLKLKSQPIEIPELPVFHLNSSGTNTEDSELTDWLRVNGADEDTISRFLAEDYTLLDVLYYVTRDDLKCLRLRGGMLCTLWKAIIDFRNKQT

[27] = biological target: cGMP-dependent protein kinase 1 (Homo sapiens) (UniProt Q13976); assay: Inhibition of PRKG1 (unknown origin) at 10 uM using [33P]-ATP after 20 to 40 mins by scintillation counting method
MCF7 [28] = assay: Induction of apoptosis in human MCF7 cells assessed as late apoptotic cells level at 1 uM incubated for 24 hrs by Annexin V PI/FITC staining based flow cytometry (reference value: 9%); assay type: functional
[29] = biological target: Epidermal growth factor receptor (Homo sapiens) (UniProt P00533); assay: Inhibition of EGFR (unknown origin) at 10 uM using [33P]-ATP after 20 to 40 mins by scintillation counting method
[30] = biological target: Rhodopsin kinase GRK1 (Homo sapiens) (UniProt Q15835); assay: Inhibition of GRK1 (unknown origin) at 10 uM using [33P]-ATP after 20 to 40 mins by scintillation counting method
Sequence of Rhodopsin kinase GRK1 (Homo sapiens) (Q15835 whole entry): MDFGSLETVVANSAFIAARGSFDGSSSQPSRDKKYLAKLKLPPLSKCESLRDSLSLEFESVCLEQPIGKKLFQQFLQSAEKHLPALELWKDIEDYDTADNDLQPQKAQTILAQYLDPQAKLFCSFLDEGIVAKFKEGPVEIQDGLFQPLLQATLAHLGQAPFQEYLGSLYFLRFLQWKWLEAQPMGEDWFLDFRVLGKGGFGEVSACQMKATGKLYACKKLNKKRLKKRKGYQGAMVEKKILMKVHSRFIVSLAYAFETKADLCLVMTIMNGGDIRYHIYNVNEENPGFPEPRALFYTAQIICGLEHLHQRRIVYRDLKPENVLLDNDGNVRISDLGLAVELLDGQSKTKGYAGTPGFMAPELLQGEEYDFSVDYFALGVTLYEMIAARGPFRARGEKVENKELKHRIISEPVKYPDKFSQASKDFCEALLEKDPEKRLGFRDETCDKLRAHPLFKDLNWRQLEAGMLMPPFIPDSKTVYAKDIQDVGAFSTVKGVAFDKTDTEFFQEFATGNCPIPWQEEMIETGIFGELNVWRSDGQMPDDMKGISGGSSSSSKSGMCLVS

MCF7 [31] = assay: Induction of apoptosis in human MCF7 cells assessed as viable cells level at 1 uM incubated for 24 hrs by Annexin V PI/FITC staining based flow cytometry (reference value: 72.3%); assay type: functional
[32] = biological target: Activin receptor type-1-like (Homo sapiens) (UniProt P37023); assay: Inhibition of ALK1 (unknown origin) at 10 uM using [33P]-ATP after 20 to 40 mins by scintillation counting method
[33] = biological target: Casein kinase I isoform alpha (Homo sapiens) (UniProt P48729); assay: Inhibition of CK1alpha1 (unknown origin) at 10 uM using [33P]-ATP after 20 to 40 mins by scintillation counting method
[34] = biological target: Dual specificity tyrosine-phosphorylation-regulated kinase 3 (Homo sapiens) (UniProt O43781); assay: Inhibition of DYRK3 (unknown origin) at 10 uM using [33P]-ATP after 20 to 40 mins by scintillation counting method

IC50 (A549 [1]): 12.5 µM
IC50 [2]: 4.96 µM
IC50 (MCF7 [3]): 6.97 µM
SMILES: N#Cc1c(N=Cc2cccs2)c(C(=O)Nc2ccccc2)n2c1CCC2
IC50 (Hep 3B2): 18.6 µM

inhibition [4]: -11%
IC50 (A549 [1]): 3.24 µM
inhibition [10]: -43%
inhibition [11]: -16%
inhibition [13]: -10%
inhibition [18]: 8%
inhibition [19]: -5%
IC50 [2]: 12 µM
inhibition [21]: -37%
inhibition [22]: -27%
inhibition [23]: -16%
inhibition [26]: -19%
inhibition [27]: -4%
inhibition [29]: -47%
inhibition [30]: 7%
IC50 (MCF7 [3]): 7.76 µM
SMILES: Cc1ccc(NC(=O)c2c(N=Cc3ccc4ccccc4c3)c(C#N)c3n2CCC3)cc1
Activity (MCF7 [5]): 12.9%
Activity (MCF7 [6]): 1.1%
Activity (MCF7 [7]): 16.3%
Activity (MCF7 [8]): 23.5%
Activity (MCF7 [9]): 8.5%
Activity (MCF7 [12]): Active
Activity (MCF7 [14]): 0.8%
Activity (MCF7 [15]): Active
Activity (MCF7 [16]): 62.1%
Activity (MCF7 [17]): 66.9%
Activity (MCF7 [20]): 24.2%
Activity (MCF7 [24]): 0.8%
Activity (A549 [25]): Active
Activity (MCF7 [28]): 10.7%
IC50 (Hep 3B2): 8.69 µM
Activity (MCF7 [31]): 72.2%

IC50 (A549 [1]): 9.75 µM
IC50 [2]: 6.54 µM
IC50 (MCF7 [3]): 8.35 µM
SMILES: N#Cc1c(N=Cc2ccco2)c(C(=O)Nc2ccccc2)n2c1CCC2
IC50 (Hep 3B2): 12.8 µM

inhibition [4]: -18%
inhibition [32]: -14%
inhibition [33]: 0%
inhibition [10]: -49%
inhibition [11]: -3%
inhibition [13]: 10%
inhibition [19]: 1%
inhibition [21]: -22%
inhibition [22]: -34%
inhibition [23]: 3%
inhibition [26]: -5%
inhibition [27]: -4%
inhibition [30]: -2%
inhibition [34]: 10%
SMILES: Cc1ccc(NC(=O)c2ccc(CN3CCN(C)CC3)cc2)cc1Nc1nccc(-c2cccnc2)n1

IC50 (A549 [1]): 20.5 µM
IC50 [2]: 9.54 µM
IC50 (MCF7 [3]): 18.3 µM
SMILES: Cc1ccc(NC(=O)c2c(N=Cc3cccnc3)c(C#N)c3n2CCC3)cc1
IC50 (Hep 3B2): 34.8 µM

IC50 (MCF7 [3]): 2.3 µM
SMILES: COc1cccc2c1C(=O)c1c(O)c3c(c(O)c1C2=O)C[C@@](O)(C(=O)CO)C[C@@H]3O[C@H]1C[C@H](N)[C@H](O)[C@H](C)O1 [DOXORUBICIN]
IC50 (Hep 3B2): 2.4 µM

IC50 (A549 [1]): 28.4 µM
IC50 [2]: 8.41 µM
IC50 (MCF7 [3]): 15.7 µM
SMILES: N#Cc1c(N=Cc2ccco2)c(C(=O)Nc2ccc(Cl)cc2)n2c1CCC2
IC50 (Hep 3B2): 27.5 µM

IC50 (A549 [1]): 22.8 µM
IC50 [2]: 7.68 µM
IC50 (MCF7 [3]): 4.72 µM
SMILES: N#Cc1c(N=Cc2cccs2)c(C(=O)Nc2ccc(Cl)cc2)n2c1CCC2
IC50 (Hep 3B2): 11.6 µM
